This data set can be described thus: Toxicity liver stage against HepG2, at 10uM. It is filed as cell-based. The arrangement: test concentration 10 uM, cell line HepG2-A16-CD81EGFP. The note with it: human, HepG2-A16-CD81EGFP cells; read-out: INHIBITION
The method, boiled down:
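Uninfected HepG2-A16-CD81EGFP cells, 3 × 10^3 per well, 1536-well, plated on prespotted compound at 10 μM final, parasite-free screening media added to match infected plates; puromycin 10 μM positive, DMSO 0.5% negative; run in parallel with 48 h PbLuc assay at 37 °C, 5% CO2; viability by CellTiter-Glo luminescence, normalized to controls.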

For `Cc1cc(NCC(=O)N(C)Cc2cccs2)c(C(N)=O)cc1F`, the cytotoxicity at 10 µM is 0.83%.

For `CN(Cc1cnccn1)C(=O)[C@@]12CNC[C@@H]1CN(Cc1ccccc1)C2`, the cytotoxicity at 10 µM was -2.59%.

For `Cc1cnc(C(=O)N2Cc3cc(Cl)ccc3OC3(CCOCC3)C2)cn1`, the cytotoxicity at 10 µM was -37.9%.

As to `CCOCc1nn(C)c2c1CN(Cc1cccs1)CC2`, the cytotoxicity at 10 µM was -101%.

Regarding `OCCn1cc(CN2CCN(CCOc3ccc(F)cc3)CC2)cn1`, the cytotoxicity at 10 µM is -11.1%.

With `Cc1cc(CN2CCC(C3CCN(CCc4ccccc4)CC3)C2)[nH]n1` (stereo unspecified), the cytotoxicity at 10 µM was 9.2%.

For the compound `O=C(Cn1nc2ccccc2n1)N1CCCC(O)(CO)C1` (stereo unspecified), the cytotoxicity at 10 µM was -6.66%.

As to `CCN1CC2(CC1=O)CN(C(C)=O)CCN(C(=O)NC(C)C)C2` (stereo unspecified), the cytotoxicity at 10 µM amounted to 8.95%.

For `COc1ncccc1CN1CCC2(CCCN2S(C)(=O)=O)CC1`, the cytotoxicity at 10 µM is 8.86%.

As to `CN(CCN1CCOC1=O)CC(=O)Nc1ccc(Cl)c(C(F)(F)F)c1`, the cytotoxicity at 10 µM was -46.5%.

On to `O=C(CCN1CCCCO1)N1CCC(CO)(CCc2ccccc2)CC1`, for which the cytotoxicity at 10 µM amounted to 9.71%.

As for `CCCc1n[nH]c(C2CN(CC(=O)N(C)Cc3ccco3)CCO2)n1` (stereo unspecified), the cytotoxicity at 10 µM is -4.84%.

Turning to `COc1ccc(-c2nc3c([nH]2)CCCNC3=O)cc1OC`, the cytotoxicity at 10 µM came out at 26.6%.

Regarding `CN(C)CCN1C(=O)CCCC12CCCN(Cc1cccs1)C2` (stereo unspecified), the cytotoxicity at 10 µM came to 0.199%.

For `CCc1c(C(=O)N2CCN(C)[C@@H]3CS(=O)(=O)C[C@@H]32)[nH]c2ccccc12`, the cytotoxicity at 10 µM was -6.08%.

For `CC(=O)NCCc1ncnn1-c1ccc(F)c(Cl)c1`, the cytotoxicity at 10 µM is -15%.

As for `O=C(c1cccnc1)N1CCC2(CC1)CNc1c(F)cccc12`, the cytotoxicity at 10 µM is -1.02%.

As to `Cc1noc(C)c1CCCNC(=O)C1CCN(C(=O)C2CC2)CC1`, the cytotoxicity at 10 µM turned out to be 1.23%.

On to `Fc1ccccc1C(CNc1ccncn1)N1CCCC1` (stereo unspecified), for which the cytotoxicity at 10 µM was found to be 2.84%.

For `O=c1[nH]c2ccc(S(=O)(=O)N(CCO)Cc3ccncc3)cc2[nH]1`, the cytotoxicity at 10 µM amounted to 1.07%.

Take `Cc1ccc(-c2nn(C)c(C(=O)O)c2Br)cc1`: the cytotoxicity at 10 µM was -49.7%.

In the case of `COCCn1ccc2ccc(NC(=O)NCc3noc(C)n3)cc21`, the cytotoxicity at 10 µM worked out at 7.36%.

For `CCOC(C)C(=O)N(C)C1CCN(c2ccc(OC)cc2)CC1` (stereo unspecified), the cytotoxicity at 10 µM was -1.57%.

For `Cc1cnc(CN2CCCC(c3cc(C(F)(F)F)[nH]n3)C2)cn1` (stereo unspecified), the cytotoxicity at 10 µM is -0.168%.

Regarding `CCN(CC1CCOC1)C(=O)c1ccn(-c2cc(C)ccc2OC)n1` (stereo unspecified), the cytotoxicity at 10 µM was 6.16%.

In the case of `CCN(CC1CN(CCc2ccccn2)CCO1)c1cccnn1` (stereo unspecified), the cytotoxicity at 10 µM is -6%.

As for `O=S(=O)(c1cnccc1N1CCN(CCO)CC1)N1CCCCC1`, the cytotoxicity at 10 µM amounted to 15.7%.

On to `Cc1cnn(CC2CCCCN2C(=O)c2ccc3nncn3c2)c1` (stereo unspecified), for which the cytotoxicity at 10 µM is -8.66%.

Take `COc1cc(N2CC[C@@H]3[C@@H](CC2)OCCN3CC2CC2)ncn1`: the cytotoxicity at 10 µM was -107%.

Turning to `CC(C)CCC(=O)N1CCC2(CC1)OCCO2`, the cytotoxicity at 10 µM is -0.457%.

For `COCCOc1cccc(CNCc2ccc(-n3cncn3)nc2)c1`, the cytotoxicity at 10 µM is -11.8%.

On to `Cn1cnc(-c2ccc(F)cc2)c1NC(=O)CCNC(=O)C(C)(C)C`, for which the cytotoxicity at 10 µM stood at 3.84%.

As to `Cc1noc(C)c1CNC1CCN(c2ccccc2OC(F)F)C1` (stereo unspecified), the cytotoxicity at 10 µM is 9.5%.

`Cc1cc(=O)[nH]c(-n2nc(C)c(CCC(=O)NCc3ccco3)c2C)n1`: the cytotoxicity at 10 µM was -5.33%.

Take `Cc1cc(CNc2ccc(CC(=O)N(C)c3ccccc3)cc2)no1`: the cytotoxicity at 10 µM was -13.9%.

`O=C(c1cnc2c(cnn2C2CCCC2)c1)N1CCN(CCO)CC1`: the cytotoxicity at 10 µM was -17.2%.

Turning to `CN(Cc1nc(C(F)(F)F)cs1)C(=O)CCc1ccccn1`, the cytotoxicity at 10 µM was determined as 23.5%.

For the compound `COc1ccc(CC(=O)N2CC[C@@]3(O)CCNC[C@H]3C2)c(OC)c1`, the cytotoxicity at 10 µM worked out at 4.26%.

`CC(C)[C@H]1CN(Cc2ccccn2)C[C@@H]1NC(=O)CC1CCC1`: the cytotoxicity at 10 µM is -2.57%.

For the compound `CCC[C@H]1CN(Cc2ccc3c(c2)OCCO3)C[C@@H]1NC(=O)COC`, the cytotoxicity at 10 µM is -4.19%.

Turning to `CC(C)NC(=O)C1CN(Cc2cccs2)Cc2ccnn2C1` (stereo unspecified), the cytotoxicity at 10 µM is -1.89%.

With `Cc1csc(CNc2cnn(CC(C)C)c2)n1`, the cytotoxicity at 10 µM is -6.63%.

Turning to `O=C1CCN(C(=O)NCCc2c[nH]c3ccc(Cl)cc23)CCN1`, the cytotoxicity at 10 µM worked out at 4.26%.

On to `Cc1nnc2n1CCN(CC(=O)N1CCc3ccccc3C1)C2`, for which the cytotoxicity at 10 µM was -9.27%.

On to `CN(Cc1nnc(-c2ccco2)o1)C(C(N)=O)c1cccc(F)c1` (stereo unspecified), for which the cytotoxicity at 10 µM came out at 16.7%.

Turning to `Cc1cccc(CNCC2(O)CCCN(CC3CCCCC3)C2=O)n1` (stereo unspecified), the cytotoxicity at 10 µM is -10.5%.

Regarding `CC(c1ncc(-c2ccccc2)o1)N1CCN(C(=O)C(C)(C)C)CC1` (stereo unspecified), the cytotoxicity at 10 µM was 17.4%.

Consider `CCN1CCn2c(C)cnc2C12CCN(C(=O)NCC(C)C)CC2`, for which the cytotoxicity at 10 µM was -1.07%.

For `CS(=O)(=O)N1CCCN(C(=O)c2ccc(Cn3ccccc3=O)o2)CC1`, the cytotoxicity at 10 µM was -3.41%.

For the compound `CCN(Cc1ccc(Cl)s1)S(=O)(=O)CCOC`, the cytotoxicity at 10 µM came out at 12.1%.

Turning to `Cc1cc(N2CCC(c3ncc[nH]3)CC2)cc(C)n1`, the cytotoxicity at 10 µM is -1.95%.

For `CN(C)C(=O)C1CCCN1c1ncnc2ccsc12` (stereo unspecified), the cytotoxicity at 10 µM amounted to 4.04%.

As for `CSCc1cc(C(=O)NC2(C#N)CC2)ccc1F`, the cytotoxicity at 10 µM was -10.5%.

Take `COCC(=O)N1CC[C@]2(O)CCN(C(=O)CCc3ccsc3)C[C@@H]2C1`: the cytotoxicity at 10 µM is 0.689%.

In the case of `COc1ccccc1CN1C(=O)O[C@@H]2CN(C(C)C)C[C@@H]21`, the cytotoxicity at 10 µM is 3.99%.

As to `CCNC(=O)NC(=O)CSC(C)c1ccccc1F` (stereo unspecified), the cytotoxicity at 10 µM was determined as 15.6%.

Take `Cc1ccnn1CCC(=O)N1CCN(C2CCc3ccccc3C2)CC1` (stereo unspecified): the cytotoxicity at 10 µM is -118%.

Take `CCc1c(C)nc2n(c1=O)CC(C(=O)Nc1ccccc1F)CS2` (stereo unspecified): the cytotoxicity at 10 µM amounted to 1.57%.

As for `Oc1nc(N2CCCC2)nc2c1CCN(Cc1cccnc1)CC2`, the cytotoxicity at 10 µM was -7.25%.

In the case of `Cc1occc1C(=O)NCC(=O)N1CCCC(c2ccccc2)CC1` (stereo unspecified), the cytotoxicity at 10 µM came out at 6.35%.

`Fc1ccccc1Cc1noc(CN2CCCC(CN3CCCC3)C2)n1` (stereo unspecified): the cytotoxicity at 10 µM was -12.3%.

Regarding `Cc1nsc(NC2CCN(c3ccccc3OC(F)F)C2=O)n1` (stereo unspecified), the cytotoxicity at 10 µM stood at 2.14%.

With `O=C(CCNc1ncc2c(n1)CCN2c1ccccc1)N1CCCC1`, the cytotoxicity at 10 µM was 9.5%.

In the case of `CCc1sc(-c2nnc(CNC(C)Cn3cc(C)cn3)o2)cc1C` (stereo unspecified), the cytotoxicity at 10 µM amounted to 0.493%.

As for `Cc1occc1C(=O)N1C[C@H](Oc2ccccn2)[C@H]2OCCC[C@H]21`, the cytotoxicity at 10 µM was -110%.

For the compound `Cc1cc(C)n2nc(CC(=O)N3CC[C@H]4NCCC[C@]4(CO)C3)nc2n1`, the cytotoxicity at 10 µM is -0.363%.

As to `O=C(NCc1cnc2n1CCN(c1ncc(F)cn1)CC2)C1CCC1`, the cytotoxicity at 10 µM was -0.881%.

As for `Cc1cc(C2CCCN2C(=O)CN(C)Cc2ccccc2)no1` (stereo unspecified), the cytotoxicity at 10 µM was found to be 5.1%.

In the case of `Clc1ccccc1CN1CCc2nc(C3CCCNC3)ncc2C1` (stereo unspecified), the cytotoxicity at 10 µM is -19.7%.

Consider `O=C(c1cccc(N2CCCC2=O)c1)N1CCCC(n2cncn2)C1` (stereo unspecified), for which the cytotoxicity at 10 µM was -12%.

Consider `CCCN1CCN(C(=O)c2cnc(C)nc2)[C@H]2CS(=O)(=O)C[C@H]21`, for which the cytotoxicity at 10 µM is 0.0652%.

Take `CC(C)c1noc(CN2CCC3(CCCO3)CCC2=O)n1` (stereo unspecified): the cytotoxicity at 10 µM turned out to be 0.145%.

As for `CCC(Nc1nccc(C2CCCC2)n1)c1ccncc1` (stereo unspecified), the cytotoxicity at 10 µM was -63.8%.

In the case of `Cc1csc(CN2CCC[C@]3(C[C@H](OCC4CC4)CO3)C2)n1`, the cytotoxicity at 10 µM was -141%.

For the compound `COCCn1cc(NCc2c[nH]nc2-c2ccc(OC)cc2)cn1`, the cytotoxicity at 10 µM was 6.05%.

Take `CC(C)(CO)CCCNC(=O)N1CCc2c(F)ccc(F)c2C1`: the cytotoxicity at 10 µM is -2.18%.

Turning to `O=C(O)c1cnc(N2CCCC2)nc1COc1ccc(F)cc1`, the cytotoxicity at 10 µM is -1.14%.

`CN(Cc1ccccc1)CC1CC2(CO1)CN(Cc1nccs1)C2` (stereo unspecified): the cytotoxicity at 10 µM came out at 8.88%.

In the case of `CN1CC2(COCCN(c3ncccn3)C2)OCC1=O` (stereo unspecified), the cytotoxicity at 10 µM is -112%.

On to `CC(=O)N1CCC(c2cncc(N3CCCCCC3)n2)CC1`, for which the cytotoxicity at 10 µM came out at 11.3%.

For `COCC1CN(Cc2ccc3c(c2)OCO3)Cc2ncn(C)c21` (stereo unspecified), the cytotoxicity at 10 µM amounted to 4.18%.

For `Cc1ccccc1Oc1ncccc1CNS(C)(=O)=O`, the cytotoxicity at 10 µM was -22.1%.

As for `Cc1c[nH]c(CN2CCCn3nc(CNS(C)(=O)=O)cc3C2)n1`, the cytotoxicity at 10 µM was determined as 1.79%.

Take `COCCN1CCC2(CC1)CC(OCC1CC1)c1ccc(C)cc12` (stereo unspecified): the cytotoxicity at 10 µM came to 15.5%.

Turning to `CCc1ncc2c(n1)CN(Cc1nc(C)c(C)o1)CC2`, the cytotoxicity at 10 µM was 2.92%.

`Cc1ccc(-n2nnc(CC(=O)N3CCSCC3)c2C)cc1`: the cytotoxicity at 10 µM was -13.1%.

For the compound `Cc1cc(CNC(=O)N2CCN(c3nc(C)c(C)s3)CC2)no1`, the cytotoxicity at 10 µM is -1.01%.

In the case of `CC(C)CCn1ccc(NC2CCSC2)n1` (stereo unspecified), the cytotoxicity at 10 µM came out at 6.93%.

Turning to `Cc1noc(C(C)C)c1C(=O)NCC(c1ccccc1)N(C)C` (stereo unspecified), the cytotoxicity at 10 µM was -7.72%.

`C1CN(Cc2noc(C3CC3)n2)CCN(Cc2nnc(C3CC3)o2)C1`: the cytotoxicity at 10 µM is -10.9%.

Take `CC(C)c1cc(C2CCN(C(=O)Cn3nc4ccccc4n3)CC2)[nH]n1`: the cytotoxicity at 10 µM worked out at 0.685%.

As for `Cc1ccc(C(=O)N2CCN3C[C@H](Oc4cccnc4)C[C@H]3C2)cn1`, the cytotoxicity at 10 µM came out at 4.66%.

As to `CN(C)C1COC2(CCN(C(=O)c3cccc(Cl)c3)CC2)C1` (stereo unspecified), the cytotoxicity at 10 µM was -7.81%.

Regarding `Cc1csc(NC(=O)CN(C)CCOc2cccc(F)c2)n1`, the cytotoxicity at 10 µM was 0.115%.

Turning to `COc1ccccc1-c1cc(C(=O)N(C)C)nc2c1cnn2C`, the cytotoxicity at 10 µM is 7.83%.

On to `O=C(c1cccs1)N1CCC(O)(CN2CCc3ccccc3C2)C1` (stereo unspecified), for which the cytotoxicity at 10 µM is 1.49%.
